Reference: ChEMBL document CHEMBL3774362, “Design, synthesis, and evaluation of 2-piperidone derivatives for the inhibition of β-amyloid aggregation and inflammation mediated neurotoxicity” (Bioorg Med Chem, 2016)
Calls of active or inactive are those of the source. The rule behind the calls is not given here.

Assays:
[1] = target: Amyloid-beta precursor protein (Homo sapiens) (UniProt P05067); experiment: Inhibition of Amyloid beta (1 to 42) (unknown origin) self aggregation at 20 uM for 24 hrs by Thioflavin T-based fluorometric assay
How it was run: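 Aβ1–42 was HFIP-pretreated and dissolved in DMSO to a 200 μM stock. It was mixed with compound in PBS pH 7.4, compound final 20 μM. Incubation was 24 h at room temperature with shaking. 5 μM ThT in 50 mM glycine–NaOH pH 8.5 was then added. Fluorescence was read at ex 435 nm / em 490 nm. Mean ± SD of three independent measurements, each in duplicate.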

[2] = target: Amyloid-beta precursor protein (Homo sapiens) (UniProt P05067); experiment: Inhibition of Amyloid beta (1 to 42) (unknown origin) self aggregation for 24 hrs by Thioflavin T-based fluorometric assay
[3] = system: BV-2; experiment: Neuroprotective activity in mouse BV2 cells assessed as inhibition of LPS-stimulated IL-1beta production preincubated for 3 hrs followed by LPS treatment for 12 hrs by ELISA; assay type: functional, cell-based
How it was run: (§1)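 BV-2 microglia were seeded 2 × 10^4 cells/well and pretreated 3 h with compound at 0.0016, 0.008, 0.04, 0.2 and 1 μmol/L. They were then stimulated with LPS (1 μg/mL) for 12 h. Clarified supernatants were assayed by ELISA for the named cytokine.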

[4] = system: BV-2; experiment: Neuroprotective activity in mouse BV2 cells assessed as inhibition of LPS-stimulated IL6 production preincubated for 3 hrs followed by LPS treatment for 12 hrs by ELISA; assay type: functional, cell-based; how it was run: as §1
[5] = system: BV-2; experiment: Neuroprotective activity in mouse BV2 cells assessed as inhibition of LPS-stimulated TNFalpha production preincubated for 3 hrs followed by LPS treatment for 12 hrs by ELISA; assay type: functional, cell-based; how it was run: as §1
[6] = target: Amyloid-beta precursor protein (Homo sapiens) (UniProt P05067); experiment: Inhibition of Amyloid beta (1 to 42 residues) (unknown origin) assessed as no fibril formation at 50 uM after 4 days by atomic force microscopic analysis
How it was run: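 Aβ1–42 was pretreated with HFIP and taken up in DMSO. It was incubated in PBS pH 7.4 for 4 days at 30 °C, with or without compound. Final concentrations were 25 μM peptide and 50 μM compound. 10 μL aliquots were deposited on mica for 10 min, rinsed with water and dried under nitrogen. Samples were imaged by tapping-mode AFM.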

[7] = system: SH-SY5Y; experiment: Neuroprotective activity against LPS-induced toxicity in human SH-SY5Y cells assessed as cell viability using compound-conditioned media from LPS-stimulated BV2 cells at 5 uM by MTT assay; assay type: functional
How it was run: (§2)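 BV-2 cells were seeded 2 × 10^4/well and pretreated 3 h with compound at 0.2, 1 and 5 μM. They were then stimulated 12 h with LPS 1 μg/mL, and the supernatant was clarified as conditioned medium. SH-SY5Y cells were seeded 5 × 10^3/well, grown 24 h and serum-starved overnight, then exposed to the conditioned medium. Viability was read by MTT at 490 nm. Mean ± SD of three independent experiments.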

[8] = system: SH-SY5Y; experiment: Cytotoxicity against human SH-SY5Y cells at 5 uM by MTT assay; assay type: cell-based
How it was run: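 SH-SY5Y (DMEM/F-12, 10% FBS, 37 °C, 5% CO2) seeded 1 × 10^4 cells/well, grown 24 h, then exposed to compound at 0.04, 0.2, 1 and 5 μmol/L for 24 h. MTT added for a further 4 h; absorbance read at 490 nm. Mean ± SD of three independent experiments.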

[9] = system: SH-SY5Y; experiment: Neuroprotective activity against LPS-stimulated toxicity in human SH-SY5Y cells using compound-conditioned media from LPS-stimulated BV2 cells by MTT assay; assay type: functional, cell-based; how it was run: as §2
[10] = target: Myeloid differentiation primary response protein MyD88 (Homo sapiens) (UniProt Q99836); experiment: Inhibition of Flag-tagged MyD88-HA-tagged MyD88 (unknown origin) homodimerization transfected in HEK293 cells after 7 hrs by Co-immunoprecipitation assay; assay type: cell-based
How it was run: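 HEK293 cells were seeded at 9 × 10^5/well and transfected with Flag-MyD88 and HA-MyD88 plasmids. Compound was added 7 h after transfection at 10 and 40 μM. Cells were harvested 24 h post-transfection and lysed in RIPA. Lysates were precleared with protein A/G beads and immunoprecipitated with anti-HA on A/G beads at 4 °C. Captured Flag-MyD88 was detected by western blot.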

[11] = Cytotoxicity against mouse BV2 cells assessed as cell viability at 5 uM by MTT assay; assay type: cell-based; conditions: bv-2, 5 µM
How it was run: (§3)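 BV-2 murine microglia kept in DMEM-H with 10% FBS at 37 °C, 5% CO2. Cells seeded 1 × 10^4 cells/well and cultured 24 h. Compound then added at 0.008, 0.04, 0.2, 1 and 5 μmol/L, with or without LPS. Viability read by MTT as absorbance at 490 nm.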

[12] = Cytotoxicity against mouse BV2 cells assessed as cell viability at 0.008 to 5 umol/L by MTT assay in presence of LPS; assay type: cell-based; conditions: bv-2; how it was run: as §3

Chain of Amyloid-beta precursor protein (Homo sapiens) (P05067 whole entry, the tested form may be a part): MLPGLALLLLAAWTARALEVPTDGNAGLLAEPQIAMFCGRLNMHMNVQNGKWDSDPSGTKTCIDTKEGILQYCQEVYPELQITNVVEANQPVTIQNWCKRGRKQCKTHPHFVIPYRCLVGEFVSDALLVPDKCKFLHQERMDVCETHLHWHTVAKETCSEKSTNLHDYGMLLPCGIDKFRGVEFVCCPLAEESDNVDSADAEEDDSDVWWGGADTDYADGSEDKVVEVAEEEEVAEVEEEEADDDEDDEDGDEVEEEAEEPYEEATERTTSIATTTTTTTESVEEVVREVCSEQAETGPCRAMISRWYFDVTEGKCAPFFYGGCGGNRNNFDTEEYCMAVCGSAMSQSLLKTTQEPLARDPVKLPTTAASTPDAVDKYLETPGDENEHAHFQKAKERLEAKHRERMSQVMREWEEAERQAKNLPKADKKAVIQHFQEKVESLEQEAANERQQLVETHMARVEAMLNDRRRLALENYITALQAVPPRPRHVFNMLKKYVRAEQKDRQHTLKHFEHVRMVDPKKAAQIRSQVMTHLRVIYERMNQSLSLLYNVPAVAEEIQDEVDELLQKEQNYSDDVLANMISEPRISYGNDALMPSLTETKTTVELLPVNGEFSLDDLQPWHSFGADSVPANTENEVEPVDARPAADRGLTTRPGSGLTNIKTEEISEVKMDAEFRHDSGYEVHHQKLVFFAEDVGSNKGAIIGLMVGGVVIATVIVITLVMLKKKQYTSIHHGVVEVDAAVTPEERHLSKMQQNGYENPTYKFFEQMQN
Chain of Myeloid differentiation primary response protein MyD88 (Homo sapiens) (Q99836 whole entry): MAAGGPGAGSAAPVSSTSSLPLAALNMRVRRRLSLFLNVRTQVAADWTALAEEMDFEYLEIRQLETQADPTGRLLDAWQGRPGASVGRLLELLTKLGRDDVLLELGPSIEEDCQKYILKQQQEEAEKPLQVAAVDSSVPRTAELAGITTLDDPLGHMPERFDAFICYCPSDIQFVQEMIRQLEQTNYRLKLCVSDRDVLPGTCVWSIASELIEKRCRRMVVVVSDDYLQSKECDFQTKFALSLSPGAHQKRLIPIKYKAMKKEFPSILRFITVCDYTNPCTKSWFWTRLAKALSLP

Which inhibition [1] does the source give for COc1ccc(CN2C(=O)C[C@@H](c3ccccc3)[C@H]([N+](=O)[O-])[C@H]2c2ccc(O)cc2)cc1 (racemic) here?
Its inhibition is 46.1%.

With COc1ccc(CN2C(=O)C[C@@H](c3ccccc3Cl)[C@H]([N+](=O)[O-])[C@H]2c2ccc(O)cc2)cc1 (racemic) as the compound, how does the inhibition [1] read?
The inhibition was 28.7%.

For Cc1ccc(CN2C(=O)C[C@@H](c3ccccc3Cl)[C@H]([N+](=O)[O-])[C@H]2c2ccc(O)cc2)cc1 (racemic), which inhibition [1] is on record?
Its inhibition is 46.1%.

For COc1cccc(CN2C(=O)C[C@@H](c3ccccc3Cl)[C@H]([N+](=O)[O-])[C@H]2c2ccc(O)cc2)c1 (racemic), which inhibition [1] is on record?
The inhibition was 50%.

Which inhibition [1] does the source give for COc1cccc(CN2C(=O)C[C@@H](c3ccccc3)[C@H]([N+](=O)[O-])[C@H]2c2ccc(O)cc2)c1 (racemic) here?
Its inhibition is 51.7%.

Which inhibition [1] does the source give for COC(=O)c1ccc(CN2C(=O)C[C@@H](c3ccccc3)[C@H]([N+](=O)[O-])[C@H]2c2ccc(O)cc2)cc1 (racemic) here?
Its inhibition is 36.3%.

For Cc1ccc(CN2C(=O)C[C@@H](c3ccccc3)[C@H]([N+](=O)[O-])[C@H]2c2ccc(O)cc2)cc1 (racemic), which inhibition [1] is on record?
Its inhibition is 39.9%.

Which inhibition [1] does the source give for O=C1C[C@@H](c2ccccc2Cl)[C@H]([N+](=O)[O-])[C@@H](c2ccc(O)cc2)N1Cc1ccccc1 (racemic) here?
Its inhibition is 11.2%.

With COc1cc(OC)cc([C@@H]2CC(=O)N(Cc3cccnc3)[C@H](c3ccc(O)cc3)[C@H]2[N+](=O)[O-])c1 (racemic) as the compound, how does the inhibition [1] read?
The inhibition was 54%.

With O=C1C[C@@H](c2ccccc2Cl)[C@H]([N+](=O)[O-])[C@@H](c2ccc(O)cc2)N1Cc1cccnc1 (racemic) as the compound, how does the inhibition [1] read?
Its inhibition is 41.6%.

With COc1cccc(CN2C(=O)C[C@@H](c3ccc(C)cc3)[C@H]([N+](=O)[O-])[C@H]2c2ccc(O)cc2)c1 (racemic) as the compound, how does the inhibition [1] read?
The inhibition was 48.9%.

Which inhibition [1] does the source give for COc1cc([C@@H]2[C@@H]([N+](=O)[O-])[C@H](c3ccccc3Cl)CC(=O)N2Cc2ccccc2)ccc1O (racemic) here?
The inhibition was 11.8%.

For Cc1ccc([C@@H]2CC(=O)N(Cc3ccccc3)[C@H](c3ccc(O)cc3)[C@H]2[N+](=O)[O-])cc1 (racemic), which inhibition [1] is on record?
Its inhibition is 44.1%.

Which inhibition [1] does the source give for O=C1C[C@@H](c2ccccc2)[C@H]([N+](=O)[O-])[C@@H](c2ccc(O)cc2)N1Cc1cccnc1 (racemic) here?
The inhibition was 43.3%.

And the inhibition [2]?
The inhibition was “Dose-dependent effect”.

Which inhibition [1] does the source give for O=C1C[C@@H](c2ccccc2)[C@H]([N+](=O)[O-])[C@@H](c2ccc(O)cc2)N1Cc1ccccc1 (racemic) here?
Its inhibition is 43.6%.

Which Activity [3] does the source give for COC(=O)c1ccc(CN2C(=O)C[C@@H](c3ccccc3Cl)[C@H]([N+](=O)[O-])[C@H]2c2ccc(O)cc2)cc1 (racemic) here?
Its Activity is “Dose-dependent effect”.

What about the IC50 [3] of the same compound?
Its IC50 is 3490 nM.

And the Activity [4]?
The Activity was “Dose-dependent effect”.

And the IC50 [4]?
The IC50 was 80 nM.

And the inhibition [1]?
Its inhibition is 33.1%.

And the Activity [5]?
Its Activity is “Dose-dependent effect”.

What about the IC50 [5] of the same compound?
Its IC50 is 90 nM.

For COc1ccc(CN2C(=O)C[C@@H](c3ccc(C)cc3)[C@H]([N+](=O)[O-])[C@H]2c2ccc(O)cc2)cc1 (racemic), which inhibition [1] is on record?
Its inhibition is 30.6%.

For COc1cc(OC)cc([C@@H]2CC(=O)N(Cc3ccccc3)[C@H](c3ccc(O)cc3)[C@H]2[N+](=O)[O-])c1 (racemic), which inhibition [1] is on record?
The inhibition was 55%.

With COc1ccc(CN2C(=O)C[C@@H](c3ccccc3)[C@H]([N+](=O)[O-])[C@H]2c2ccc(O)cc2)cc1OC (racemic) as the compound, how does the inhibition [1] read?
The inhibition was 49.2%.

Which inhibition [1] does the source give for Cc1ccc(CN2C(=O)C[C@@H](c3ccc(C)cc3)[C@H]([N+](=O)[O-])[C@H]2c2ccc(O)cc2)cc1 (racemic) here?
The inhibition was 42.1%.

Which inhibition [6] does the source give for COc1cc(OC)cc([C@@H]2CC(=O)N(Cc3ccc(OC)c(OC)c3)[C@H](c3ccc(O)cc3)[C@H]2[N+](=O)[O-])c1 (racemic) here?
The inhibition was “Active”.

And the Activity [7]?
The Activity was 82.92%.

What about the Activity [8] of the same compound?
Its Activity is “Non-toxic”.

What about the Activity [9] of the same compound?
The Activity was “Dose-dependent effect”.

And the inhibition [10]?
Its inhibition is “Dose-dependent effect”.

And the Activity [11]?
The Activity was “Non-toxic”.

And the Activity [3]?
Its Activity is “Dose-dependent effect”.

What about the IC50 [3] of the same compound?
Its IC50 is 210 nM.

What about the Activity [12] of the same compound?
The Activity was “Non-toxic”.

What about the Activity [4] of the same compound?
Its Activity is “Dose-dependent effect”.

What about the IC50 [4] of the same compound?
The IC50 was 30 nM.

What about the inhibition [1] of the same compound?
The inhibition was 59.1%.

What about the Activity [5] of the same compound?
Its Activity is “Dose-dependent effect”.

What about the IC50 [5] of the same compound?
Its IC50 is 80 nM.

And the inhibition [2]?
Its inhibition is “Dose-dependent effect”.

Which inhibition [1] does the source give for O=C1C[C@@H](c2ccccc2)[C@H]([N+](=O)[O-])[C@@H](c2ccc(O)cc2)N1Cc1ccc(F)cc1 (racemic) here?
Its inhibition is 6.39%.

Which Activity [3] does the source give for COc1cccc(CN2C(=O)C[C@@H](c3cc(OC)cc(OC)c3)[C@H]([N+](=O)[O-])[C@H]2c2ccc(O)cc2)c1 (racemic) here?
The Activity was “Dose-dependent effect”.

What about the IC50 [3] of the same compound?
The IC50 was 850 nM.

What about the Activity [4] of the same compound?
The Activity was “Dose-dependent effect”.

And the IC50 [4]?
Its IC50 is 170 nM.

And the inhibition [1]?
The inhibition was 56.9%.

And the Activity [5]?
The Activity was “Dose-dependent effect”.

And the IC50 [5]?
The IC50 was 20 nM.
